In ChEMBL document CHEMBL5724801, “EUbOPEN Chemogenomics Library - Multiplex” (2024):
Several values for one entry are separate records, joined by “and”; a condition that tells them apart may be missing. Equal values may be shown once.

Test system: HEK-293T
Assay: Multiplex assay against HEK293T
Format: toxicity, cell-based
Details: human
Procedure, shortened: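 Hoechst33342, BioTracker Green Microtubule Cytoskeleton Dye, MitoTracker Red and Annexin V Alexa Fluor 680 were added to live cells at seeding, and imaging on a CQ1 microscope at 37°C and 5% CO2 followed compound addition. Gating by CellPathfinder machine learning separated cells into Hoechst high-intensity objects or normal cells, then normal cells into healthy, pyknosed or fragmented nuclei, then pyknosed cells into mitotic or apoptotic. Per cents of healthy-nucleus cells are reported for the tubulin, mitochondrial-mass and membrane-permeability phenotypes.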

[1] = 12 h, 1 µM, compound concentration 1 uM
[2] = 12 h, 10 µM, compound concentration 10 uM
[3] = 24 h, 1 µM, compound concentration 1 uM
[4] = 24 h, 10 µM, compound concentration 10 uM
[5] = 48 h, 1 µM, compound concentration 1 uM
[6] = 48 h, 10 µM, compound concentration 10 uM

C[C@H]1[C@H]2CC[C@H]3[C@@H]4CC=C5C[C@@H](N(C)C)CC[C@]5(C)[C@H]4CC[C@]23CN1C [CONESSINE]
Population Apoptotic (%) [1]: 35% and 48%
Population Fragmented Nuclei (%) [1]: 5% and 4%
Population Healthy Nuclei (%) [1]: 78% and 85%
Population Hoechst High Intensity Objects (%) [1]: 6% and 8%
Population Membrane Permeable-Phenotype (%) [1]: 0%
Population Mitochondria Different-Phenotype (%) [1]: 39% and 58%
Population Mitotic Cells (%) [1]: 65% and 51%
Population Normal (%) [1]: 93% and 91%
Population Pyknosed Nuclei (%) [1]: 16% and 10%
Population Tubulin-Different-Phenotype (%) [1]: 26% and 22%
Total Cell Count [1]: 400 and 356
Population Apoptotic (%) [2]: 35% and 59%
Population Fragmented Nuclei (%) [2]: 6% and 7%
Population Healthy Nuclei (%) [2]: 77% and 78%
Population Hoechst High Intensity Objects (%) [2]: 6% and 9%
Population Membrane Permeable-Phenotype (%) [2]: 1% and 0%
Population Mitochondria Different-Phenotype (%) [2]: 56% and 62%
Population Mitotic Cells (%) [2]: 65% and 40%
Population Normal (%) [2]: 93% and 90%
Population Pyknosed Nuclei (%) [2]: 15% and 14%
Population Tubulin-Different-Phenotype (%) [2]: 38% and 30%
Total Cell Count [2]: 419 and 384
Population Apoptotic (%) [3]: 26% and 25%
Population Fragmented Nuclei (%) [3]: 9% and 8%
Population Healthy Nuclei (%) [3]: 80% and 81%
Population Hoechst High Intensity Objects (%) [3]: 5% and 4%
Population Membrane Permeable-Phenotype (%) [3]: 1% and 0%
Population Mitochondria Different-Phenotype (%) [3]: 22% and 34%
Population Mitotic Cells (%) [3]: 73% and 75%
Population Normal (%) [3]: 94% and 95%
Population Pyknosed Nuclei (%) [3]: 10%
Population Tubulin-Different-Phenotype (%) [3]: 17% and 16%
Total Cell Count [3]: 514 and 484
Population Apoptotic (%) [4]: 27% and 47%
Population Fragmented Nuclei (%) [4]: 9%
Population Healthy Nuclei (%) [4]: 79% and 82%
Population Hoechst High Intensity Objects (%) [4]: 6% and 9%
Population Membrane Permeable-Phenotype (%) [4]: 1% and 0%
Population Mitochondria Different-Phenotype (%) [4]: 38% and 43%
Population Mitotic Cells (%) [4]: 72% and 52%
Population Normal (%) [4]: 93% and 90%
Population Pyknosed Nuclei (%) [4]: 11% and 7%
Population Tubulin-Different-Phenotype (%) [4]: 28% and 24%
Total Cell Count [4]: 572 and 474
Population Apoptotic (%) [5]: 30% and 36%
Population Fragmented Nuclei (%) [5]: 9% and 10%
Population Healthy Nuclei (%) [5]: 82% and 83%
Population Hoechst High Intensity Objects (%) [5]: 2% and 4%
Population Membrane Permeable-Phenotype (%) [5]: 1%
Population Mitochondria Different-Phenotype (%) [5]: 18% and 20%
Population Mitotic Cells (%) [5]: 69% and 63%
Population Normal (%) [5]: 97% and 95%
Population Pyknosed Nuclei (%) [5]: 7% and 5%
Population Tubulin-Different-Phenotype (%) [5]: 12% and 11%
Total Cell Count [5]: 735 and 630
Population Apoptotic (%) [6]: 27% and 36%
Population Fragmented Nuclei (%) [6]: 14% and 10%
Population Healthy Nuclei (%) [6]: 78% and 81%
Population Hoechst High Intensity Objects (%) [6]: 4% and 5%
Population Membrane Permeable-Phenotype (%) [6]: 1% and 0%
Population Mitochondria Different-Phenotype (%) [6]: 23% and 32%
Population Mitotic Cells (%) [6]: 72% and 63%
Population Normal (%) [6]: 95% and 94%
Population Pyknosed Nuclei (%) [6]: 6% and 7%
Population Tubulin-Different-Phenotype (%) [6]: 15% and 17%
Total Cell Count [6]: 767 and 618

CCn1cnc2c(-c3ccc(F)c(-c4ccc(S(=O)(=O)CC)cc4OC)c3)cnnc21 [DARIGABAT]
Population Apoptotic (%) [1]: 11.84% and 26.37%
Population Fragmented Nuclei (%) [1]: 2.08% and 6.03%
Population Healthy Nuclei (%) [1]: 45.14% and 15.52%
Population Hoechst High Intensity Objects (%) [1]: 0.69% and 0%
Population Membrane Permeable-Phenotype (%) [1]: 1.54% and 0%
Population Mitochondria Different-Phenotype (%) [1]: 30.77% and 11.11%
Population Mitotic Cells (%) [1]: 88.16% and 73.63%
Population Normal (%) [1]: 99.31% and 100%
Population Pyknosed Nuclei (%) [1]: 52.78% and 78.45%
Population Tubulin-Different-Phenotype (%) [1]: 7.69% and 16.67%
Total Cell Count [1]: 290 and 116
Population Apoptotic (%) [2]: 21.29% and 10%
Population Fragmented Nuclei (%) [2]: 1.32% and 0.75%
Population Hoechst High Intensity Objects (%) [2]: 0.44% and 0%
Population Membrane Permeable-Phenotype (%) [2]: 0%
Population Mitochondria Different-Phenotype (%) [2]: 28.57% and 46.15%
Population Mitotic Cells (%) [2]: 78.71% and 90%
Population Normal (%) [2]: 99.56% and 100%
Population Pyknosed Nuclei (%) [2]: 67.98% and 89.55%
Population Tubulin-Different-Phenotype (%) [2]: 40% and 69.23%
Total Cell Count [2]: 229 and 134
Population Apoptotic (%) [3]: 18.67% and 32.22%
Population Fragmented Nuclei (%) [3]: 2.2% and 5.36%
Population Hoechst High Intensity Objects (%) [3]: 0.22% and 1.75%
Population Membrane Permeable-Phenotype (%) [3]: 1.8% and 0%
Population Mitochondria Different-Phenotype (%) [3]: 24.46% and 31.25%
Population Mitotic Cells (%) [3]: 81.33% and 67.78%
Population Normal (%) [3]: 99.78% and 98.25%
Population Pyknosed Nuclei (%) [3]: 36.56% and 80.36%
Population Tubulin-Different-Phenotype (%) [3]: 17.63% and 6.25%
Population Apoptotic (%) [4]: 40.69% and 29.17%
Population Fragmented Nuclei (%) [4]: 0.43% and 1.46%
Population Hoechst High Intensity Objects (%) [4]: 0.86% and 0%
Population Membrane Permeable-Phenotype (%) [4]: 0% and 6.67%
Population Mitochondria Different-Phenotype (%) [4]: 61.9% and 46.67%
Population Mitotic Cells (%) [4]: 59.31% and 70.83%
Population Normal (%) [4]: 99.14% and 100%
Population Pyknosed Nuclei (%) [4]: 63.04% and 87.59%
Total Cell Count [4]: 232 and 137
Population Apoptotic (%) [5]: 12.68% and 27.16%
Population Fragmented Nuclei (%) [5]: 3.42% and 2.05%
Population Healthy Nuclei (%) [5]: 77.19% and 42.47%
Population Hoechst High Intensity Objects (%) [5]: 0%
Population Membrane Permeable-Phenotype (%) [5]: 3.54% and 1.61%
Population Mitochondria Different-Phenotype (%) [5]: 36.28% and 61.29%
Population Mitotic Cells (%) [5]: 87.32% and 72.84%
Population Normal (%) [5]: 100%
Population Pyknosed Nuclei (%) [5]: 19.4% and 55.48%
Population Apoptotic (%) [6]: 55.34% and 39.62%
Population Fragmented Nuclei (%) [6]: 1.71% and 3.1%
Population Hoechst High Intensity Objects (%) [6]: 0.34% and 0%
Population Membrane Permeable-Phenotype (%) [6]: 1.08% and 0%
Population Mitochondria Different-Phenotype (%) [6]: 92.97% and 73.68%
Population Mitotic Cells (%) [6]: 44.66% and 60.38%
Population Normal (%) [6]: 99.66% and 100%
Population Pyknosed Nuclei (%) [6]: 35.15% and 82.17%
Total Cell Count [6]: 294 and 129
